Measurements taken from ChEMBL document CHEMBL1138522, “A novel small-molecule inhibitor of the avian influenza H5N1 virus determined through computational screening against the neuraminidase” (J Med Chem, 2009).
Active and inactive are the calls of the source. The rule behind the calls is not given here. Residues, ends and D or L forms follow the SMILES beside them. *: point of attachment. Cbz = O=C(OCc1ccccc1)*

Legend:
Influenza A virus [1] = test: Antiviral activity against Influenza A virus (A/Viet Nam/1203/2004(H5N1)) in MDCK cells assessed as inhibition of viral replication after 48 hrs by hemagglutinination assay; type: functional, organism-based
[2] = Cytotoxicity against primary human blood macrophages after 48 hrs by MTT assay; type: cell-based; conditions: macrophage
In short: (§1)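 Primary human blood macrophages or MDCK cells were incubated 48 h with DMSO-dissolved compound; viability by MTT assay. DMSO-treated cells served as solvent controls.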

Influenza A virus [3] = test: Antiviral activity against influenza A virus H1N1 A/HK/54/98 in MDCK cells assessed as inhibition of viral replication after 48 hrs by hemagglutinination assay; type: functional, organism-based
In short: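 H1N1 A/HK/54/98 infected MDCK cells at moi 2 for 30 min, then washed once with PBS. Cells were refed with serum-free medium containing TPCK-trypsin plus compound. Supernatant was collected 48 h post-infection and viral titre was read by hemagglutination assay.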

MDCK = test: Cytotoxicity against MDCK cells after 48 hrs by MTT assay; type: cell-based, Canis lupus familiaris; conditions: dog; in short: as §1
Influenza A virus [4] = test: Antiviral activity against Influenza A virus (A/Viet Nam/1203/2004(H5N1)) in MDCK cells assessed as inhibition of viral replication at 100 uM after 18 hrs by transmission electron microscopy; type: functional, organism-based
Influenza A virus [5] = test: Antiviral activity against influenza A virus H1N1 A/HK/54/98 in MDCK cells assessed as inhibition of viral replication at 100 uM after 18 hrs by transmission electron microscopy; type: functional, organism-based
In short: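 MDCK cells were infected with H1N1 at moi 2, then treated with compound at 100 µM, with DMSO controls. At 18 h post-infection, cells were fixed in 2.5% glutaraldehyde in 0.1 M cacodylate (pH 7.4), post-fixed in 1% osmium tetroxide, and embedded in epoxy. 100 nm sections were examined by TEM for surface virions.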

Influenza A virus [6] = test: Antiviral activity against influenza A virus H1N1 A/HK/54/98 in MDCK cells assessed as inhibition of virus-induced cytopathic effect after 48 hrs by crystal violet staining; type: functional, organism-based
In short: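 H1N1 A/HK/54/98 infected MDCK cells at moi 2, with compound over a range of concentrations; supernatant taken at 48 h. Serial 2-fold dilutions were adsorbed 1 h onto MDCK cells (2 × 10^4/well), then incubated 4 days in MEM with 1 µg/mL TPCK-trypsin. CPE was read by formaldehyde fixation and crystal violet staining; TCID50 by Reed-Muench. Three independent experiments.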

Influenza A virus [7] = test: Antiviral activity against Influenza A virus (A/Viet Nam/1203/2004(H5N1)) in MDCK cells assessed as inhibition of virus-induced cytopathic effect after 48 hrs by crystal violet staining; type: functional, organism-based
Mus musculus = test: Toxicity in mouse assessed as survival up to 400 mg/kg; type: organism-based; set-up: dose 400 mg/kg; conditions: in vivo
[8] = target: Neuraminidase (Influenza A virus) (UniProt B4URF0); test: Inhibition of influenza A virus H1N1 neuraminidase catalytic activity at 100 uM
In short: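 Chemiluminescent NA-Star kit using H1N1 virus (TCID50 2 × 10^7/mL, diluted 5-fold) as enzyme source. Virus was preincubated with compound, in triplicate, 20 min at 37 °C. 1:1000-diluted substrate was then added for 30 min at room temperature, followed by accelerator and an immediate luminescence read.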

In the case of `C[C@H](NC(=O)OCc1ccccc1)C(=O)N[C@@H](Cc1c[nH]c2ccccc12)C(=O)O` (Cbz-Ala-Trp-OH), the Activity (Influenza A virus [1]) was “inactive”, the Activity [2] was 0.9 µM and the Activity (Influenza A virus [3]) was “inactive”.

For `O=C(O[C@H](C(=O)O)[C@H](OC(=O)c1ccccc1)C(=O)O)c1ccccc1`, the Activity (Influenza A virus [1]) was “inactive”, the Activity (MDCK) was 0.7 µM and the Activity [2] was 1.1 µM. The Activity (Influenza A virus [3]) was “inactive”.

In the case of `CCOC(=O)C1=C[C@@H](OC(CC)CC)[C@H](NC(C)=O)[C@@H](N)C1`, the Activity (Influenza A virus [4]) was “Active”, the Activity (Influenza A virus [1]) was “Active” and the Activity (Influenza A virus [3]) was “Active”. For the same compound, the Activity (Influenza A virus [5]) was “Active”.

With `O=C(O)C(Cc1ccc(O)cc1)c1ccc(C(Cc2ccc(O)cc2)C(=O)O)cc1` (centres undefined) the Activity (Influenza A virus [1]) was “inactive”, the Activity [2] was 0.1 µM and the Activity (Influenza A virus [3]) was “inactive”.

In the case of `Nc1nc(O)c2cc(CSc3ccc(C(=O)NC(CCC(=O)O)C(=O)O)cc3)ccc2n1` (centres undefined), the Activity (MDCK) was 1.1 µM and the Activity [2] was 1.1 µM.

For `O=C(/C=C/c1ccc(O)c(O)c1)NCC(=O)NC(Cc1ccccc1)C(=O)O` (centres undefined), the Activity (Influenza A virus [1]) was “inactive”, the Activity (MDCK) was 2.2 µM and the Activity [2] was 1.1 µM. The Activity (Influenza A virus [3]) was “inactive”.

With `CC[C@H](C)[C@H](NC(=O)[C@H](C)NC(=O)OCc1ccccc1)C(=O)O` (Cbz-Ala-Ile-OH) the Activity (Influenza A virus [1]) was “inactive”, the Activity [2] was 1 µM and the Activity (Influenza A virus [3]) was “inactive”.

For `O=C(O)CCC(=O)CCC(=O)c1ccc2ccccc2c1`, the Activity (Influenza A virus [1]) was “inactive”, the Activity (MDCK) was 1 µM and the Activity [2] was 1.1 µM. The Activity (Influenza A virus [3]) was “inactive”.

In the case of `O=C(Nc1ccn(C2CCC(COC(c3ccccc3)(c3ccccc3)c3ccccc3)O2)c(=O)n1)c1ccccc1` (centres undefined), the Activity (Influenza A virus [1]) was “inactive”, the Activity [2] was 0.8 µM and the Activity (Influenza A virus [3]) was “inactive”.

For `CCOC(=O)C(O)C(=O)OCc1ccc2ccccc2n1` (centres undefined), the Activity (Influenza A virus [1]) was “inactive”, the Activity (MDCK) was 1.4 µM and the Activity [2] was 1 µM. For the same compound, the Activity (Influenza A virus [3]) was “inactive”.

In the case of `Nc1nc(=O)c2cc(NCc3ccc(C(=O)NC(CCC(=O)O)C(=O)O)cc3)ccc2[nH]1` (centres undefined), the Activity (Influenza A virus [1]) was “inactive”, the Activity (MDCK) was 1.2 µM and the Activity [2] was 0.9 µM. For the same compound, the Activity (Influenza A virus [3]) was “inactive”.

With `Cc1ccccc1OC(=O)Nc1ccc(C(=O)O)c(O)c1` the Activity (Influenza A virus [1]) was “inactive”, the Activity (MDCK) was 1.7 µM and the Activity [2] was 0.9 µM. For the same compound, the Activity (Influenza A virus [3]) was “inactive”.

With `Nc1nc(=O)c2cc(CSc3ccc(C(=O)NC(CCC(=O)O)C(=O)O)cc3)ccc2[nH]1` (centres undefined) the Activity (Influenza A virus [1]) was “inactive” and the Activity (Influenza A virus [3]) was “inactive”.

In the case of `CNC(=N)Nc1ccc(C(=O)O)cc1.O=S(=O)(O)O`, the Activity (Influenza A virus [1]) was “inactive”, the Activity [2] was 0.7 µM and the Activity (Influenza A virus [3]) was “inactive”.

In the case of `O=C(O)CCC(=O)NCC1CCCC(CNC(=O)CCC(=O)O)C1` (centres undefined), the Activity (Influenza A virus [1]) was “inactive”, the Activity (MDCK) was 1.3 µM and the Activity [2] was 0.9 µM. For the same compound, the Activity (Influenza A virus [3]) was “inactive”.

With `Cc1nc(N)nc(O)c1CCCNc1ccc(/C=C/C(=O)CCl)cc1` the Activity (Influenza A virus [4]) was “Active”, the Activity (Influenza A virus [6]) was “Dose-dependent effect” and the Activity (Influenza A virus [1]) was “Active”. For the same compound, the Activity (Influenza A virus [7]) was “Dose-dependent effect”, the Activity (MDCK) was 2.2 µM and the Activity (Mus musculus) was “Non-toxic”. The Activity [2] was 1.1 µM, the Activity (Influenza A virus [3]) was “Active” and the Activity [8] was “Active”. The Activity (Influenza A virus [5]) was “Active”.

With `O=C(O)CCCCCNC(=O)OCc1ccccc1` the Activity (Influenza A virus [1]) was “inactive”, the Activity (MDCK) was 1.5 µM and the Activity [2] was 0.9 µM. For the same compound, the Activity (Influenza A virus [3]) was “inactive”.

With `Cc1nc(Nc2ccccc2)sc1C(=O)CC(=O)C(=O)NC1C2CC3CC(C2)CC1C3` (centres undefined) the Activity (Influenza A virus [1]) was “inactive”, the Activity (MDCK) was 1.5 µM and the Activity [2] was 1.1 µM. The Activity (Influenza A virus [3]) was “inactive”.

In the case of `C/C(=C\C(=O)N1c2ccccc2CC1c1c[nH]c2ccccc12)C(=O)O` (centres undefined), the Activity (Influenza A virus [1]) was “inactive”, the Activity (MDCK) was 1.2 µM and the Activity [2] was 1 µM. The Activity (Influenza A virus [3]) was “inactive”.

For `Cc1cccc(OC(=O)Nc2ccc(C(=O)O)c(O)c2)c1`, the Activity (Influenza A virus [1]) was “inactive”, the Activity (MDCK) was 2.3 µM and the Activity [2] was 1 µM. For the same compound, the Activity (Influenza A virus [3]) was “inactive”.

For `O=C(O)c1ccccc1C(=O)Nc1cc2c(cc1Br)-c1ccccc1C2=O`, the Activity (Influenza A virus [1]) was “inactive”, the Activity (MDCK) was 1.1 µM and the Activity [2] was 10 µM. For the same compound, the Activity (Influenza A virus [3]) was “inactive”.

With `CCOC(=O)CNC(=O)CCC(NS(=O)(=O)c1ccc(C)cc1)C(=O)O` (centres undefined) the Activity (Influenza A virus [1]) was “inactive”, the Activity [2] was 0.8 µM and the Activity (Influenza A virus [3]) was “inactive”.
